High-throughput results as filed in PubChem BioAssay.
FLuc inhib CS – counter-screen for luciferase assay inhibitors: firefly luciferase inhibition; P08659; ATPLite firefly luciferase biochemical luminescence, 10 min; inhibition, % at 10 µM; actives 1.5% (n = 200,000);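 active = inhibition above about 50% when tested at 10 µM, limit read from the data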
Target sequence (P08659 whole entry, looked up): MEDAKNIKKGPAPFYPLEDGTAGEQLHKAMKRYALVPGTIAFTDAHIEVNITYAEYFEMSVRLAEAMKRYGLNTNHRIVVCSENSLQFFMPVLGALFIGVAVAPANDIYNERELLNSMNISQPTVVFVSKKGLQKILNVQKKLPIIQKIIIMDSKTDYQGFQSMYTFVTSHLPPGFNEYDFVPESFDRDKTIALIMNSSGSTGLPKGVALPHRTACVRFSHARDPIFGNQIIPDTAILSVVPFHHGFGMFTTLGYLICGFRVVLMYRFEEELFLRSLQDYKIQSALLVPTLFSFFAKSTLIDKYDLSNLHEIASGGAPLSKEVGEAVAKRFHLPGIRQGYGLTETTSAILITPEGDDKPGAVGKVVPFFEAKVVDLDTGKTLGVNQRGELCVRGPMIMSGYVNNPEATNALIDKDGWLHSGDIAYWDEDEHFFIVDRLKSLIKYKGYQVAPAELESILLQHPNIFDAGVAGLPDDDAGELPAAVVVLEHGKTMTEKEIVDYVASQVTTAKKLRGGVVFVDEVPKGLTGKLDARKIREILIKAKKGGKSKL
APP 5'UTR act – APP 5'UTR luciferase reporter activation; SH-SY5Y APP 5'UTR luciferase reporter, luminescence; zero percent = DMSO vehicle wells; activation, % at 2 µM; actives 1% (n = 190,000);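 active = activation above a set limit, based on mean plus 3 SD of controls, cut at about 140% in these data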
FLuc stim CS – firefly luciferase counter-screen for stimulation assays | ATPlite luciferase biochemical, luminescence, 10 min; 0 = ATP-free wells, 1 = DMSO control | activation factor at 10 µM | AID 1027 | 200,000 tested, under 10 active;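 active = luciferase activation factor, scaled between plate controls, of at least 2 with compound at 10 µM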
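Assay system: Luciferase/luciferin detection reagent, cell-free biochemical luciferase assay / Read-out: luciferase activation / Benchmarks: No-ATP low control, compound-free enzyme-plus-ATP high control / Medium: PBS buffer for ATP / Detection: luminescence measurement of luciferase light output / Schedule: 10 min at ambient temperature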
APP transl inh – APP translation inhibition | SH-SY5Y APP 5'UTR-luciferase reporter, luminescence | inhibition, % at 2 µM | actives 0.82% (n = 190,000);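 active = inhibition above a set limit, derived from the sample mean plus 3 SD, cut at about 45% in these data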
STAT1 act – increases IFN-gamma driven STAT1 reporter signal; actives 2.6% (n = 200,000); AID 932; NIH 3T3 STAT1-luciferase reporter, luminescence; 100% = IFN-gamma alone, no compound; activation (% of control), % at 5.5 µM;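 active = activation above the screen-wide mean activation plus 3 SD, cut at about 130% in these data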
NF-kB neuron act – compounds increasing NF-kB expression in human neuronal cells; NF-kB reporter expression; active compounds read high; fold change at 12.5 µM; actives 1.6% (n = 190,000); AID 1239; in the data active = fold change above about 3.3
Large screens that a line does not name were inactive. Compounds with a hit are over-represented: about 4.8% of the library has one in this group of screens.

C=CCn1c(C)cc(C(=O)COC(=O)COc2ccccc2C#N)c1C	none
CCCCC(=O)Nc1ccc(C(=O)NNC(=O)c2ccc(C)c(Br)c2)cc1	none
Cc1ccc(C(=O)/C=C/c2c[nH]c3ccccc23)cc1	NF-kB neuron act 3.47
O=C(Nc1nc(-c2ccccc2)cs1)C1COc2ccccc2O1 (stereo not given)	none
CC1=NN(c2ccccc2)C(=O)/C1=C/c1c(O)n(-c2ccc(F)c(Cl)c2)[nH]c1=O	STAT1 act 142
CCC(=O)NC(=S)NNC(=O)c1ccc(OC)cc1	none
CCOC(=O)CC(=O)CSc1nc2ccc(C)cc2cc1C#N	STAT1 act 137, NF-kB neuron act 8.3
Cc1cccc(S(=O)(=O)Nc2ccc(-c3nc4ccc(C)cc4s3)cc2)c1	APP 5'UTR act 163, STAT1 act 147
CCCCOc1ccc(C(=O)NNC(=S)NC(=O)CC)cc1	APP transl inh 56
CCOc1ccc2nc(SCC(=O)c3cccs3)sc2c1	STAT1 act 131, NF-kB neuron act 4.4
Cc1c(/C(O)=C2/C(=O)C(=O)N(CCN3CCOCC3)C2c2cccs2)cnn1-c1ccccc1 (stereo not given)	STAT1 act 143
Cn1/c(=N/N=C/c2ccc([N+](=O)[O-])cc2)sc2ccccc21	STAT1 act 132
O=C(CCC1CCCN(C(=O)C2(c3ccccc3)CC2)C1)N1CCN(c2ccccn2)CC1 (stereo not given)	none
Cc1cc(C(=O)NN)c2cc(Br)ccc2n1	APP transl inh 75.0
Cc1cccc(NC(=O)c2onc3c2CCCC3)n1	FLuc inhib CS 92, APP 5'UTR act 158
C/C=C/c1ccc(OCCOc2cc(C=O)ccc2OC)c(OC)c1	STAT1 act 131
CC(C)N1CCN(Cc2ccc(C#CCCO)cc2)CC1CCO (stereo not given)	none
Oc1ccc(N=Nc2ccc3c(c2)OCCO3)c2cccnc12	none
Cc1ccc(N=C/C(C(=O)C(F)(F)F)=C(\O)c2cccs2)cc1	APP 5'UTR act 189.6
CCn1c(-c2ccccc2Cl)nn(CC(=O)Nc2ccccc2C)c1=S	none
Cc1nc(C)c(-c2csc(Nc3cccc(O)c3)n2)s1	APP 5'UTR act 165.7, NF-kB neuron act 4.32
CCOC(=O)/C(=C\c1ccccc1)C(=O)c1cc(C(C)=O)c(Nc2ccccc2)s1	NF-kB neuron act 9.74
Cc1ccc(C)c(S(=O)(=O)N2CCN(CC(=O)NC(=O)NCc3ccccc3)CC2)c1	none
COc1ccc(Br)cc1/C=N/NC(=O)c1cc(OC)c(OC)c(OC)c1	none
CC(C)NC(=O)CSCc1c(F)cccc1Cl	none
Cc1cc(NC(=O)/C=C/c2ccccc2)no1	STAT1 act 130.0
Cc1ccccc1C(=O)NNC(=O)CSc1nnc(-c2ccncc2)n1-c1ccccc1	none
O=C(NNC(=O)c1ccc([N+](=O)[O-])o1)c1ccccc1	none
CCOC(=O)c1c(/N=C/c2cccc(C)c2O)sc2c1CCN(C)C2	none
CCOC(=O)N(NC(=O)C(O)(CC(C)C)CC(C)C)c1ccccc1	none
Cc1nc2c(C(=O)N3CCCCC3)cnn2c(C)c1Cc1ccccc1F	STAT1 act 138
CC(=O)N(C)c1ccc(NC(=O)Nc2ccc(C)c(C)c2)cc1	none
Cc1nc(=O)c(-c2ccccc2)c(C)n1Cc1ccccc1	APP transl inh 48
O=C1/C(=C\Nc2ccc(OC(F)(F)F)cc2)CCN1c1ncccn1	STAT1 act 131.1 (no result: APP 5'UTR act, APP transl inh)
CCC(C)n1cnc2c(=O)oc3ccccc3c21 (stereo not given)	APP transl inh 88
CN(C(=O)/C=C/c1cnc2ccccc2c1)C1CCCCC1	FLuc inhib CS 62.5, APP 5'UTR act 275.2, NF-kB neuron act 3.9
Cn1cc(CN2CCCC(CO)(Cc3ccccc3)C2)cn1 (stereo not given)	none
COc1ccc(C(=O)Nc2cc3c(oc2=O)CCCC3=O)cc1	STAT1 act 138
O=C(Nc1cnn(Cc2c(Cl)cccc2Cl)c1)C(c1ccccc1)c1ccccc1	APP transl inh 78
O=S(=O)(NC1=NCCC1)c1ccc(F)cc1F	none
